What was measured:
[1] = system: HPAC; assay: Inhibition of cell growth of human HPAC cells measured after 72 hrs by CCK8 assay; format: functional
[2] = system: PANC-1; assay: Inhibition of cell growth of human PANC-1 cells measured after 72 hrs by CCK8 assay; format: functional
[3] = system: ASPC1; assay: Inhibition of cell growth of human ASPC1 cells measured after 72 hrs by CCK8 assay; format: functional
[4] = system: Capan-2; assay: Inhibition of cell growth of human Capan-2 cells measured after 72 hrs by CCK8 assay; format: functional
[5] = system: BXPC-3; assay: Inhibition of cell growth of human BXPC-3 cells measured after 72 hrs by CCK8 assay; format: functional
How it was run: (§1)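 CCK-8 viability in human pancreatic cancer lines. Compounds were added over 100–0.05 μM 24 h after seeding, alongside a 0.5% DMSO vehicle. After 72 h, CCK-8 was incubated for 1 h at 37 °C. A450 minus A650 was expressed as % of vehicle. IC50 was taken from the dose-response curve. Seeding was 3×10^3/well for MiaPaCa2 and 7×10^3/well for BxPC3 and CFPAC-1. n = 3.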

[6] = system: BE(2)-C; assay: Inhibition of cell growth of human BE2C cells measured after 72 hrs by MTT assay; format: functional
How it was run: (§2)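 MTT read-out. Cancer lines were grown in DMEM with 10% FBS, glutamine and antibiotics. MCF10A was grown in DMEM:F12 with 5% horse serum, EGF, hydrocortisone, cholera toxin and insulin. Cells were plated in duplicate at 2500–4000/well, and drug was added 24 h later. After 72 h, absorbance was read at 540 nm. Single-point lines used 25 μM. GI50 is 50% growth inhibition versus untreated control. n = 3.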

[7] = system: BXPC-3; assay: Inhibition of cell growth of human BXPC-3 cells measured after 72 hrs by MTT assay; format: functional; how it was run: as §2
[8] = system: A2780; assay: Inhibition of cell growth of human A2780 cells measured after 72 hrs by MTT assay; format: functional; how it was run: as §2
[9] = system: PANC-1; assay: Inhibition of cell growth of human PANC-1 cells measured after 72 hrs by MTT assay; format: functional; how it was run: as §2
[10] = system: A2780; assay: Inhibition of cell growth of human A2780 cells at 25 uM measured after 72 hrs by MTT assay relative to control; format: functional; how it was run: as §2
[11] = system: PANC-1; assay: Inhibition of cell growth of human PANC-1 cells at 25 uM measured after 72 hrs by MTT assay relative to control; format: functional; how it was run: as §2
[12] = system: ASPC1; assay: Inhibition of cell growth of human ASPC1 cells at 25 uM measured after 72 hrs by MTT assay relative to control; format: functional; how it was run: as §2
[13] = system: HT-29; assay: Inhibition of cell growth of human HT-29 cells measured after 72 hrs by MTT assay; format: functional; how it was run: as §2
[14] = system: ASPC1; assay: Inhibition of cell growth of human ASPC1 cells measured after 72 hrs by MTT assay; format: functional; how it was run: as §2
[15] = system: MCF7; assay: Inhibition of cell growth of human MCF7 cells at 25 uM measured after 72 hrs by MTT assay relative to control; format: functional; how it was run: as §2
[16] = system: HT-29; assay: Inhibition of cell growth of human HT-29 cells at 25 uM measured after 72 hrs by MTT assay relative to control; format: functional; how it was run: as §2
[17] = system: MCF7; assay: Inhibition of cell growth of human MCF7 cells measured after 72 hrs by MTT assay; format: functional; how it was run: as §2
[18] = system: Capan-2; assay: Inhibition of cell growth of human Capan-2 cells measured after 72 hrs by MTT assay; format: functional; how it was run: as §2
[19] = Inhibition of cell growth of human MCF-10A cells at 25 uM measured after 72 hrs by MTT assay relative to control; format: toxicity, cell-based; how it was run: as §2
[20] = system: BXPC-3; assay: Inhibition of cell growth of human BXPC-3 cells at 25 uM measured after 72 hrs by MTT assay relative to control; format: functional; how it was run: as §2
[21] = system: BE(2)-C; assay: Inhibition of cell growth of human BE2C cells at 25 uM measured after 72 hrs by MTT assay relative to control; format: functional; how it was run: as §2
[22] = system: MIA PaCa-2; assay: Inhibition of cell growth of human MIA PaCa-2 cells measured after 72 hrs by MTT assay; format: functional; how it was run: as §2
[23] = system: Capan-2; assay: Inhibition of cell growth of human Capan-2 cells at 25 uM measured after 72 hrs by MTT assay relative to control; format: functional; how it was run: as §2
[24] = system: HPAC; assay: Inhibition of cell growth of human HPAC cells at 25 uM measured after 72 hrs by MTT assay relative to control; format: functional; how it was run: as §2
[25] = system: MIA PaCa-2; assay: Inhibition of cell growth of human MIA PaCa-2 cells at 25 uM measured after 72 hrs by MTT assay relative to control; format: functional; how it was run: as §2
[26] = system: HPAC; assay: Inhibition of cell growth of human HPAC cells measured after 72 hrs by MTT assay; format: functional; how it was run: as §2
[27] = Inhibition of cell growth of human MCF-10A cells measured after 72 hrs by MTT assay; format: toxicity, cell-based; how it was run: as §2
[28] = Inhibition of cell growth of human pancreatic cancer cells measured after 72 hrs by CCK8 assay; format: functional; how it was run: as §1
[29] = system: MIA PaCa-2; assay: Inhibition of cell growth of human MIA PaCa-2 cells at 25 uM measured after 72 hrs by CCK8 assay relative to control; format: functional
How it was run: (§3)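 Single 25 μM exposure, read by CCK-8, n = 3, relative to control. Seeding was 3×10^3/well for MiaPaCa2, 7×10^3/well for BxPC3 (in RPMI-1640/10% FBS) and 1×10^4/well for HPDE (in KSFM with rEGF/BPE). After 24 h attachment, cells were exposed for 72 h. CCK-8 was then incubated for 1 h, and A450 minus A650 was compared with 0.5% DMSO.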

[30] = system: DU-145; assay: Inhibition of cell growth of human DU-145 cells measured after 72 hrs by MTT assay; format: functional; how it was run: as §2
[31] = Inhibition of cell growth of human SJG2 cells measured after 72 hrs by MTT assay; format: functional; conditions: SJ-G2; how it was run: as §2
[32] = Inhibition of cell growth of human HPDE cells at 25 uM measured after 72 hrs by CCK8 assay relative to control; format: toxicity, cell-based; how it was run: as §3
[33] = system: A-431; assay: Inhibition of cell growth of human A-431 cells measured after 72 hrs by MTT assay; format: functional; how it was run: as §2
[34] = system: U-87 MG; assay: Inhibition of cell growth of human U87 cells measured after 72 hrs by MTT assay; format: functional, U-87MG ATCC; how it was run: as §2
[35] = system: NCI-H460; assay: Inhibition of cell growth of human NCI-H460 cells measured after 72 hrs by MTT assay; format: functional; how it was run: as §2
[36] = system: BXPC-3; assay: Inhibition of cell growth of human BXPC-3 cells at 25 uM measured after 72 hrs by CCK8 assay relative to control; format: functional; how it was run: as §3

Compound	GI50 [7]	GI50 [8]	GI50 [9]	GI50 [13]	GI50 [14]	GI50 [17]	GI50 [22]	GI50 [30]	GI50 [33]	GI50 [34]	GI50 [35]	GI50 [6]	GI50 [18]	GI50 [26]	GI50 at 72 h [27]	inhibition at 25 µM [29]	GI50 [31]	inhibition at 72 h, 25 µM [32]	inhibition at 25 µM [36]	further results
Cc1ccc(-c2cn(CCCN3CCN(S(=O)(=O)c4ccc(C(F)(F)F)cc4)CC3)nn2)cc1	–	–	–	–	–	–	–	–	–	–	–	–	–	–	–	–	–	–	–	GI50 [1]: 5 µM; GI50 [2]: 6.1 µM; GI50 [3]: 7.3 µM; GI50 [4]: 5 µM; GI50 [5]: 4 µM
COc1ccc(-c2cn(CCCN3CCN(S(=O)(=O)c4ccc(C(F)(F)F)cc4)CC3)nn2)cc1	12 µM	6.2 µM	5.2 µM	8.6 µM	14 µM	6.1 µM	7.8 µM	–	–	–	–	6.4 µM	8.4 µM	16 µM	4.9 µM	–	–	–	–	–
CC(C)(C)c1ccc(-c2cn(CCCNCCNS(=O)(=O)c3cc(C(F)(F)F)cc(C(F)(F)F)c3)nn2)cc1	–	–	–	–	–	–	–	–	–	–	–	–	–	–	–	–	–	–	–	GI50 [28]: 1.1 µM
COc1cccc(-c2cn(CCCN3CCN(S(=O)(=O)c4ccc(Br)cc4)CC3)nn2)c1	–	20 µM	–	18 µM	–	14 µM	> 50 µM	25 µM	40 µM	> 50 µM	35 µM	20 µM	–	–	29 µM	< 10%	23 µM	32.6%	10.7%	–
COc1cccc(-c2cn(CCCN3CCN(S(=O)(=O)c4ccccc4)CC3)nn2)c1	–	40 µM	–	28 µM	–	35 µM	> 50 µM	> 50 µM	> 50 µM	> 50 µM	> 50 µM	> 50 µM	–	–	> 50 µM	< 10%	42 µM	15.8%	< 10%	–
COc1cccc(-c2cn(CCCN3CCN(S(=O)(=O)c4ccc(C(F)(F)F)cc4)CC3)nn2)c1	–	21 µM	–	23 µM	–	28 µM	> 50 µM	> 50 µM	> 50 µM	> 50 µM	> 50 µM	> 50 µM	–	–	39 µM	< 10%	> 50 µM	29%	< 10%	–

Further lines, with some results ahead:

GI50 [7]	GI50 [8]	GI50 [9]	GI50 [13]	GI50 [14]	GI50 [17]	GI50 [22]	GI50 [30]	GI50 [33]	GI50 [34]	GI50 [35]	Compound	GI50 [6]	GI50 [18]	GI50 [26]	GI50 at 72 h [27]	inhibition at 25 µM [29]	GI50 [31]	inhibition at 72 h, 25 µM [32]	inhibition at 25 µM [36]	further results
> 50 µM	14 µM	> 50 µM	10 µM	> 50 µM	9.2 µM	> 50 µM	–	–	–	–	O=S(=O)(c1ccccc1C(F)(F)F)N1CCN(CCCn2cc(-c3ccc(Br)cc3)nn2)CC1	38 µM	23 µM	> 50 µM	12 µM	–	–	–	–	inhibition at 25 µM [10]: 68%; inhibition at 25 µM [11]: 53%; inhibition at 25 µM [12]: 51%; inhibition at 25 µM [15]: 87%; inhibition at 25 µM [16]: 92%; inhibition at 72 h, 25 µM [19]: 72%; inhibition at 25 µM [20]: < 10%; inhibition at 25 µM [21]: 58%; inhibition at 25 µM [23]: 65%; inhibition at 25 µM [24]: 42%; inhibition at 25 µM [25]: 70%
–	29 µM	–	22 µM	–	33 µM	> 50 µM	> 50 µM	> 50 µM	> 50 µM	> 50 µM	COc1cccc(-c2cn(CCCN3CCN(S(=O)(=O)c4ccc(C)cc4)CC3)nn2)c1	> 50 µM	–	–	> 50 µM	< 10%	> 50 µM	45%	< 10%	–
0.48 µM	0.8 µM	0.68 µM	0.47 µM	0.61 µM	0.36 µM	0.64 µM	–	–	–	–	COc1ccccc1-c1cn(CCCN2CCN(S(=O)(=O)c3ccc(C(F)(F)F)cc3)CC2)nn1	0.59 µM	0.56 µM	0.43 µM	1 µM	–	–	–	–	–
